Published values gathered from unrelated publications.
Protocols differ between the studies behind these lines.
Target: Tyrosine-protein kinase Srms (SRMS, Homo sapiens, UniProt Q9H3Y6)

| SMILES | observed | mode | method | concentration | endpoint | value |
| --- | --- | --- | --- | --- | --- | --- |
| COc1ncccc1-c1cnn2ccc(N3CCN(C(=O)OC(C)C)CC3)nc12 | binding |  | competition with immobilised ligand | 1 µM | remaining binding | 78% |
| O=c1[nH]c2ccccc2n1C1CCN(Cc2ccc(-c3[nH]c4cc5ncnc5cc4nc3-c3ccccc3)cc2)CC1 | cell-free assay |  |  | 0.5 µM | remaining signal | 93.1% |
| Cc1nn(C)cc1-c1nc2c(N3CCN(Cc4ccc(Cl)cc4)CC3)c(Cl)cnc2[nH]1 | binding |  | competition with immobilised ligand | 1 µM | remaining binding | 100% |
| Cn1cc(-c2cc(F)cc(N3CCn4c(cc5c4CCCC5)C3=O)c2CO)cc(Nc2ccc(N3CCN(C4COC4)CC3)cn2)c1=O | enzyme activity | inhibitor |  | 0.1 µM | inhibition | 17% |
| N#CC1(c2ccccn2)CCN(Cc2cc(C(=O)O)c(=O)n3ccccc23)CC1 | cell-free assay |  | competition with immobilised ligand | 1 µM | remaining binding | 93% |
| Cn1cc(-c2cccc(N3CCc4c(sc5c4CC(C)(C)C5)C3=O)c2CO)cc(Nc2ccncn2)c1=O | enzyme activity | inhibitor |  | 1 µM | inhibition | -3% |
| Nc1ncc(-c2nc(N3CCOCC3)nc(N3CCOCC3)n2)c(C(F)F)n1 | cell-free assay |  | competition with immobilised ligand | 10 µM | remaining binding | 88% |
| Cn1cncc1[C@@](O)(COc1ccc(C#N)cc1-c1ccc(OC(F)(F)F)cc1)c1ccc(C#N)cc1 | cell-free assay |  | competition with immobilised ligand | 1 µM | remaining binding | 100% |
